pIC50: −log10 of the molar value.
Experiments:
[1] = molecular target: 11-beta-hydroxysteroid dehydrogenase 1 (Mus musculus) (UniProt P50172); assay: Inhibition of mouse 11beta-HSD1 expressed in HEK293 cell microsomes assessed as inhibition of [3H]cortisone conversion to [3H]cortisol at 1 uM by scintillation proximity assay; conditions: Microsome
Method in brief: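 Primary single-concentration screen in the SPA. Mouse 11β-HSD1 HEK-293 stable-transfectant microsomes are incubated with NADPH and [3H]cortisone, and [3H]cortisol is captured by antibody-coupled protein A SPA beads. Inhibitory ratio is the average of two determinations, with deviation from the average of 10% of the average value.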

[2] = molecular target: T1, 11-beta-hydroxysteroid dehydrogenase type 2 (Homo sapiens, UniProt P80365); assay: Inhibition of human 11beta-HSD2
T1 sequence (P80365 whole entry): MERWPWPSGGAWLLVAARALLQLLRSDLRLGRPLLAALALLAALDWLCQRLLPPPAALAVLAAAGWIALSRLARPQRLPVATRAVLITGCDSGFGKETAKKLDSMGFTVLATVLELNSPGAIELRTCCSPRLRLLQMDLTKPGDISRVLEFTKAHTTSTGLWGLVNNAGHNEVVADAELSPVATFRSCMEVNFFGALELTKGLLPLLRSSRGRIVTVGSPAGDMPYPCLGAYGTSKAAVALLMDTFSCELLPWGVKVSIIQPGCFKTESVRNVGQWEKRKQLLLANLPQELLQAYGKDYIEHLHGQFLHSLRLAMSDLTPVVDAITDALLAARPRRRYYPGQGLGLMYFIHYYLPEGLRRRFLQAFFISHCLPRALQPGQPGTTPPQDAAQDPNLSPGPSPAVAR

Homo sapiens = organism: Homo sapiens; assay: selectivity ratio of IC50 for human 11beta-HSD2 to IC50 for human 11beta-HSD1
Method in brief: (§1)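 Ratio of 11β-HSD2 IC50 to 11β-HSD1 IC50 for the same species (mouse or human). Both IC50s come from microsome-based scintillation proximity assays, averaged over at least two independent experiments with at least duplicate wells per concentration. Only compounds exceeding 50% inhibition in the primary screen were evaluated.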

[3] = molecular target: T2, 11-beta-hydroxysteroid dehydrogenase 1 (Homo sapiens, UniProt P28845); assay: Inhibition of human 11beta-HSD1 expressed in HEK293 cell microsomes assessed as inhibition of [3H]cortisone conversion to [3H]cortisol by scintillation proximity assay; parameters: species or system Microsome
T2 sequence (P28845 whole entry): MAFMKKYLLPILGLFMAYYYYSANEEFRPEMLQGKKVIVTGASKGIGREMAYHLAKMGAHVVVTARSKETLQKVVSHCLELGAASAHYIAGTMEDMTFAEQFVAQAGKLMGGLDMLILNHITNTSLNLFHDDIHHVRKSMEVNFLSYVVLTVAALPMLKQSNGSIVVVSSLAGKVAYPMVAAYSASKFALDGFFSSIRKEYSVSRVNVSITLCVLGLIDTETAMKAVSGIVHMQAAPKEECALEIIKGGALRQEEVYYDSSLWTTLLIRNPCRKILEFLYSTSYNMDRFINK
Method in brief: (§2)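 Enzyme source: microsomal fraction from HEK-293 cells stably transfected with 11β-HSD1 (human or mouse), incubated with NADPH and [3H]cortisone. The [3H]cortisol product is captured by a monoclonal antibody on protein A-coated SPA beads. IC50 is averaged over at least two independent experiments, at least duplicate per concentration.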

[4] = molecular target: 11-beta-hydroxysteroid dehydrogenase 1 (Mus musculus, UniProt P50172); assay: Inhibition of mouse 11beta-HSD1 expressed in HEK293 cell microsomes assessed as inhibition of [3H]cortisone conversion to [3H]cortisol by scintillation proximity assay; parameters: species or system Microsome; method in brief: as §2
Sequence of 11-beta-hydroxysteroid dehydrogenase 1 (Mus musculus, UniProt P50172) (P50172 whole entry): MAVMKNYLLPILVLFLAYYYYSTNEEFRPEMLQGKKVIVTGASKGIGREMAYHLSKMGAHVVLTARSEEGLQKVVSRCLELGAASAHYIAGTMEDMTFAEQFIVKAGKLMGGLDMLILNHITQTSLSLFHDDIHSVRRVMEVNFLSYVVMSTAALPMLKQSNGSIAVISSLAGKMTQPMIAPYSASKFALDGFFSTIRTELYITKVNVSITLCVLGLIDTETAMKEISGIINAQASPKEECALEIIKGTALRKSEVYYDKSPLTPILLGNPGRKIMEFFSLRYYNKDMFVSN

[5] = molecular target: T3, 11-beta-hydroxysteroid dehydrogenase type 2 (Mus musculus, UniProt P51661); assay: Inhibition of mouse 11beta-HSD2
T3 sequence (P51661 whole entry): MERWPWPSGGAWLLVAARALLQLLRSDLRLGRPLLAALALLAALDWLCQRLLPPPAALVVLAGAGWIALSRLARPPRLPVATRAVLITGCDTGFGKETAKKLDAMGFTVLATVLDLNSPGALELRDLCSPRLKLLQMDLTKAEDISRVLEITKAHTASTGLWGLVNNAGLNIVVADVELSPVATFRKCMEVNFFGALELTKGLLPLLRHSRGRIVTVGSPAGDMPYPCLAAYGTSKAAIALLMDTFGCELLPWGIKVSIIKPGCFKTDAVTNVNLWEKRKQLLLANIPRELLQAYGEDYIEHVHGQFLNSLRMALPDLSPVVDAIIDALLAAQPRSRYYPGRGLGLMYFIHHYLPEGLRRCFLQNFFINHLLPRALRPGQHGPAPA
Method in brief: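 Scintillation proximity assay using microsomes containing mouse 11β-HSD2. IC50 is averaged over at least two independent experiments, with at least two replicates per concentration.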

Mus musculus = organism: Mus musculus; assay: Selectivity ratio of IC50 for mouse 11beta-HSD2 to IC50 for mouse 11beta-HSD1; method in brief: as §1
[6] = molecular target: 11-beta-hydroxysteroid dehydrogenase 1 (Rattus norvegicus, UniProt P16232); assay: Inhibition of rat 11beta-HSD1
Sequence of 11-beta-hydroxysteroid dehydrogenase 1 (Rattus norvegicus, UniProt P16232) (P16232 whole entry): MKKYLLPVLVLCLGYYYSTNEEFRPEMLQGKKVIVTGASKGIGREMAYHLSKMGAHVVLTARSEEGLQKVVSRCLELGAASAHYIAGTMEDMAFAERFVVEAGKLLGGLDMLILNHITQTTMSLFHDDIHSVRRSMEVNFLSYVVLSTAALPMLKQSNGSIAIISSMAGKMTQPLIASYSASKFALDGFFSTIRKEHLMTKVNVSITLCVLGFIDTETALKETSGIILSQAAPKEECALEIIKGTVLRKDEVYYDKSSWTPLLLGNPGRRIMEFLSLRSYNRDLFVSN

[7] = molecular target: T2, 11-beta-hydroxysteroid dehydrogenase 1; assay: Inhibition of human 11beta-HSD1
Method in brief: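 Scintillation proximity assay on microsomes from HEK-293 cells stably transfected with human 11β-HSD1. Microsomes were incubated with NADPH and [3H]cortisone. The [3H]cortisol formed was captured by a monoclonal antibody on protein A-coated SPA beads. Compounds were first screened at […]; those giving over 50% inhibition went on to full IC50 determination. Each value comes from at least two independent experiments, with duplicates or more at each concentration.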

Sequence of 11-beta-hydroxysteroid dehydrogenase 1 (Mus musculus) (P50172 whole entry, looked up): as the sequence (P50172 whole entry) above

inhibition [1] [%] | pIC50 [2] | Ratio IC50 (Homo sapiens) | pIC50 [3] | pIC50 [4] | pIC50 [5] | Ratio IC50 (Mus musculus) | SMILES | pIC50 [6] | pIC50 [7]
20.4 | 5.00 | 7 | 5.85 | 5.81 | < 3.00 | > 640 | C=C1C[C@@]23CC[C@@H]4[C@](C)(CO)CCC[C@@]4(C)[C@@H]2CC[C@H]1C3 |  | 
 |  |  |  |  |  |  | C[C@@H]1CC(n2c(=O)[nH]c3ccccc32)C[C@@H](C)N1C(=O)c1cc(Cl)c(N)c(Cl)c1 (some centres undefined) | 7.41 | 7.66

Reference: ChEMBL document CHEMBL2401669, “Discovery and structure-activity relationships of ent-Kaurene diterpenoids as potent and selective 11β-HSD1 inhibitors: potential impact in diabetes” (Eur J Med Chem, 2013)
